Source: ChEMBL document CHEMBL3046592, “Organophosphorus derivatives containing piperazine dithiosemicarbazones as chemotherapeutants against fungal pathogens of sugarcane” (2005)
Converted amounts (≈) assume the structure as drawn.

Key:
Type in all cases: functional
Settings in all cases: 168 h
Curvularia pallescens [1] = test: Fungicidal activity against Cochliobolus pallescens assessed as mycelial inhibition at 1000 ppm at 28 +/- 2 degC measured after 7 days by food poison technique
Procedure, shortened: (§1)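 Poisoned-food test on oatmeal agar. The compound was dissolved in 0.5 cm3 of solvent and mixed into the medium to give the stated ppm. Controls received the same amount of solvent only. A 5 mm mycelial disk, cut from the periphery of a 2-week-old culture, was placed at the plate centre. Plates were incubated 7 days at 28 ± 2 °C, in triplicate. Percent inhibition = (dc − dt)/dc × 100, using mean colony diameters of control (dc) and treatment (dt).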

Curvularia pallescens [2] = test: Fungicidal activity against Cochliobolus pallescens assessed as mycelial inhibition at 10 ppm at 28 +/- 2 degC measured after 7 days by food poison technique; procedure, shortened: as §1
Fusarium oxysporum [3] = test: Fungicidal activity against Fusarium oxysporum assessed as mycelial inhibition at 10 ppm at 28 +/- 2 degC measured after 7 days by food poison technique; procedure, shortened: as §1
Colletotrichum falcatum [4] = test: Fungicidal activity against Glomerella tucumanensis assessed as mycelial inhibition at 100 ppm at 28 +/- 2 degC measured after 7 days by food poison technique; procedure, shortened: as §1
Colletotrichum falcatum [5] = test: Fungicidal activity against Glomerella tucumanensis assessed as mycelial inhibition at 10 ppm at 28 +/- 2 degC measured after 7 days by food poison technique; procedure, shortened: as §1
Colletotrichum falcatum [6] = test: Fungicidal activity against Glomerella tucumanensis assessed as mycelial inhibition at 1000 ppm at 28 +/- 2 degC measured after 7 days by food poison technique; procedure, shortened: as §1
Fusarium oxysporum [7] = test: Fungicidal activity against Fusarium oxysporum assessed as mycelial inhibition at 1000 ppm at 28 +/- 2 degC measured after 7 days by food poison technique; procedure, shortened: as §1
Fusarium oxysporum [8] = test: Fungicidal activity against Fusarium oxysporum assessed as mycelial inhibition at 100 ppm at 28 +/- 2 degC measured after 7 days by food poison technique; procedure, shortened: as §1
Curvularia pallescens [9] = test: Fungicidal activity against Cochliobolus pallescens assessed as mycelial inhibition at 100 ppm at 28 +/- 2 degC measured after 7 days by food poison technique; procedure, shortened: as §1
Fusarium oxysporum [10] = test: Fungicidal activity against Fusarium oxysporum assessed as mycelial inhibition at 28 +/- 2 degC measured after 7 days by food poison technique
Colletotrichum falcatum [11] = test: Fungicidal activity against Glomerella tucumanensis assessed as mycelial inhibition at 28 +/- 2 degC measured after 7 days by food poison technique
Curvularia pallescens [12] = test: Fungicidal activity against Cochliobolus pallescens assessed as mycelial inhibition at 28 +/- 2 degC measured after 7 days by food poison technique

In the case of `CCOP(=O)(OCC)S/C(=N\N=C\c1ccc([N+](=O)[O-])cc1)N1CCN(/C(=N\N=C\c2ccc([N+](=O)[O-])cc2)SP(=O)(OCC)OCC)CC1`, the inhibition at 1000 ppm (Curvularia pallescens [1]) is reported as 89.2%, the inhibition at 10 ppm (Curvularia pallescens [2]) is reported as 35.6% and the inhibition at 10 ppm (Fusarium oxysporum [3]) is reported as 27.5%. For the same compound, the inhibition at 100 ppm (Colletotrichum falcatum [4]) was 40.8%, the inhibition at 10 ppm (Colletotrichum falcatum [5]) was 25.8% and the inhibition at 1000 ppm (Colletotrichum falcatum [6]) was 65.2%. It also gave an inhibition at 1000 ppm (Fusarium oxysporum [7]) of 62.6%, an inhibition at 100 ppm (Fusarium oxysporum [8]) of 40.2% and an inhibition at 100 ppm (Curvularia pallescens [9]) of 58.2%.
`S=C(N/N=C/c1ccccc1Cl)N1CCN(C(=S)N/N=C/c2ccccc2Cl)CC1` showed an inhibition at 1000 ppm (Curvularia pallescens [1]) of 66.2%, an inhibition at 10 ppm (Curvularia pallescens [2]) of 27.4% and an inhibition at 10 ppm (Fusarium oxysporum [3]) of 25.5%. The inhibition at 100 ppm (Colletotrichum falcatum [4]) was 30.8%, the inhibition at 10 ppm (Colletotrichum falcatum [5]) was 21.2% and the inhibition at 1000 ppm (Colletotrichum falcatum [6]) was 60.3%. The inhibition at 1000 ppm (Fusarium oxysporum [7]) was 69.2%, the inhibition at 100 ppm (Fusarium oxysporum [8]) was 42% and the inhibition at 100 ppm (Curvularia pallescens [9]) was 47.3%.
Work on `CCOP(=O)(OCC)S/C(=N/N=C/c1ccccc1Cl)N1CCN(/C(=N\N=C\c2ccccc2Cl)SP(=O)(OCC)OCC)CC1` yielded an inhibition at 1000 ppm (Curvularia pallescens [1]) of 88.2%, an inhibition at 10 ppm (Curvularia pallescens [2]) of 47.7% and an inhibition at 10 ppm (Fusarium oxysporum [3]) of 56.8%. For the same compound, the inhibition at 100 ppm (Colletotrichum falcatum [4]) was 70.6%, the inhibition at 10 ppm (Colletotrichum falcatum [5]) was 55.2% and the inhibition at 1000 ppm (Colletotrichum falcatum [6]) was 85.6%. For the same compound, the inhibition at 1000 ppm (Fusarium oxysporum [7]) was 100%, the inhibition at 100 ppm (Fusarium oxysporum [8]) was 82.4% and the inhibition at 100 ppm (Curvularia pallescens [9]) was 86.8%.
In the case of `S=C(N/N=C/c1ccc(Cl)cc1)N1CCN(C(=S)N/N=C/c2ccc(Cl)cc2)CC1`, the inhibition at 1000 ppm (Curvularia pallescens [1]) is reported as 68.4%, the inhibition at 10 ppm (Curvularia pallescens [2]) is reported as 38.5% and the inhibition at 10 ppm (Fusarium oxysporum [3]) is reported as 28.7%. For the same compound, the inhibition at 100 ppm (Colletotrichum falcatum [4]) was 35.4%, the inhibition at 10 ppm (Colletotrichum falcatum [5]) was 24.8% and the inhibition at 1000 ppm (Colletotrichum falcatum [6]) was 68.2%. For the same compound, the inhibition at 1000 ppm (Fusarium oxysporum [7]) was 64.8%, the inhibition at 100 ppm (Fusarium oxysporum [8]) was 41.6% and the inhibition at 100 ppm (Curvularia pallescens [9]) was 49.2%.
In the case of `CCOP(=O)(OCC)S/C(=N/N=C/c1ccc(Cl)cc1)N1CCN(/C(=N\N=C\c2ccc(Cl)cc2)SP(=O)(OCC)OCC)CC1`, the MIC (Fusarium oxysporum [10]) is reported as 1000 µg/mL (≈ 1.33 mM), the MIC (Colletotrichum falcatum [11]) is reported as 1000 µg/mL (≈ 1.33 mM) and the inhibition at 1000 ppm (Curvularia pallescens [1]) is reported as 100%. For the same compound, the inhibition at 10 ppm (Curvularia pallescens [2]) was 66.6%, the inhibition at 10 ppm (Fusarium oxysporum [3]) was 37.8% and the inhibition at 100 ppm (Colletotrichum falcatum [4]) was 72.8%. For the same compound, the inhibition at 10 ppm (Colletotrichum falcatum [5]) was 42.5%, the inhibition at 1000 ppm (Colletotrichum falcatum [6]) was 100% and the MIC (Curvularia pallescens [12]) was 1000 µg/mL (≈ 1.33 mM). For the same compound, the inhibition at 1000 ppm (Fusarium oxysporum [7]) was 100%, the inhibition at 100 ppm (Fusarium oxysporum [8]) was 76.2% and the inhibition at 100 ppm (Curvularia pallescens [9]) was 88.2%.
Compound `S=C(N/N=C/c1ccccc1)N1CCN(C(=S)N/N=C/c2ccccc2)CC1` has an inhibition at 1000 ppm (Curvularia pallescens [1]) of 57.4%, an inhibition at 10 ppm (Curvularia pallescens [2]) of 20.6% and an inhibition at 10 ppm (Fusarium oxysporum [3]) of 14.3%. The inhibition at 100 ppm (Colletotrichum falcatum [4]) was 28.9%, the inhibition at 10 ppm (Colletotrichum falcatum [5]) was 14.1% and the inhibition at 1000 ppm (Colletotrichum falcatum [6]) was 53.6%. For the same compound, the inhibition at 1000 ppm (Fusarium oxysporum [7]) was 48.8%, the inhibition at 100 ppm (Fusarium oxysporum [8]) was 25.6% and the inhibition at 100 ppm (Curvularia pallescens [9]) was 32.1%.
`CCOP(=O)(OCC)S/C(=N/N=C/c1ccccc1)N1CCN(/C(=N\N=C\c2ccccc2)SP(=O)(OCC)OCC)CC1` was tested, and the inhibition at 1000 ppm (Curvularia pallescens [1]) was 75%, the inhibition at 10 ppm (Curvularia pallescens [2]) was 32.8% and the inhibition at 10 ppm (Fusarium oxysporum [3]) was 24.8%. It also gave an inhibition at 100 ppm (Colletotrichum falcatum [4]) of 40.2%, an inhibition at 10 ppm (Colletotrichum falcatum [5]) of 25.8% and an inhibition at 1000 ppm (Colletotrichum falcatum [6]) of 73.4%. It also gave an inhibition at 1000 ppm (Fusarium oxysporum [7]) of 66.5%, an inhibition at 100 ppm (Fusarium oxysporum [8]) of 35.6% and an inhibition at 100 ppm (Curvularia pallescens [9]) of 49.5%.
`COc1ccc(/C=N/NC(=S)N2CCN(C(=S)N/N=C/c3ccc(OC)cc3)CC2)cc1` was tested, and the inhibition at 1000 ppm (Curvularia pallescens [1]) was 67.2%, the inhibition at 10 ppm (Curvularia pallescens [2]) was 28.6% and the inhibition at 10 ppm (Fusarium oxysporum [3]) was 35.3%. It also gave an inhibition at 100 ppm (Colletotrichum falcatum [4]) of 37.6%, an inhibition at 10 ppm (Colletotrichum falcatum [5]) of 22.1% and an inhibition at 1000 ppm (Colletotrichum falcatum [6]) of 65.9%. It also gave an inhibition at 1000 ppm (Fusarium oxysporum [7]) of 66.8%, an inhibition at 100 ppm (Fusarium oxysporum [8]) of 40.2% and an inhibition at 100 ppm (Curvularia pallescens [9]) of 45.8%.
`CCOP(=O)(OCC)S/C(=N/N=C/c1ccc(OC)cc1)N1CCN(/C(=N\N=C\c2ccc(OC)cc2)SP(=O)(OCC)OCC)CC1` was tested, and the MIC (Fusarium oxysporum [10]) was 1000 µg/mL (≈ 1.35 mM), the MIC (Colletotrichum falcatum [11]) was 1000 µg/mL (≈ 1.35 mM) and the inhibition at 1000 ppm (Curvularia pallescens [1]) was 100%. It also gave an inhibition at 10 ppm (Curvularia pallescens [2]) of 42.2%, an inhibition at 10 ppm (Fusarium oxysporum [3]) of 53.2% and an inhibition at 100 ppm (Colletotrichum falcatum [4]) of 58.6%. The inhibition at 10 ppm (Colletotrichum falcatum [5]) was 36.4%, the inhibition at 1000 ppm (Colletotrichum falcatum [6]) was 100% and the MIC (Curvularia pallescens [12]) was 1000 µg/mL (≈ 1.35 mM). For the same compound, the inhibition at 1000 ppm (Fusarium oxysporum [7]) was 100%, the inhibition at 100 ppm (Fusarium oxysporum [8]) was 70.6% and the inhibition at 100 ppm (Curvularia pallescens [9]) was 80.5%.
Compound `O=[N+]([O-])c1ccc(/C=N/NC(=S)N2CCN(C(=S)N/N=C/c3ccc([N+](=O)[O-])cc3)CC2)cc1` has an inhibition at 1000 ppm (Curvularia pallescens [1]) of 59.6%, an inhibition at 10 ppm (Curvularia pallescens [2]) of 22.7% and an inhibition at 10 ppm (Fusarium oxysporum [3]) of 16.2%. The inhibition at 100 ppm (Colletotrichum falcatum [4]) was 24.3%, the inhibition at 10 ppm (Colletotrichum falcatum [5]) was 11.6% and the inhibition at 1000 ppm (Colletotrichum falcatum [6]) was 46.6%. For the same compound, the inhibition at 1000 ppm (Fusarium oxysporum [7]) was 44.8%, the inhibition at 100 ppm (Fusarium oxysporum [8]) was 23.9% and the inhibition at 100 ppm (Curvularia pallescens [9]) was 31.1%.
With `COC(=O)Nc1nc2ccccc2[nH]1` [CARBENDAZIM] the MIC (Fusarium oxysporum [10]) was 3000 µg/mL (≈ 15.7 mM), the MIC (Colletotrichum falcatum [11]) was 4000 µg/mL (≈ 20.9 mM) and the MIC (Curvularia pallescens [12]) was 4000 µg/mL (≈ 20.9 mM).
For `COC(=O)NC(=S)Nc1ccccc1NC(=S)NC(=O)OC` [THIOPHANATE METHYL], the MIC (Fusarium oxysporum [10]) was 4000 µg/mL (≈ 11.7 mM), the MIC (Colletotrichum falcatum [11]) was 4000 µg/mL (≈ 11.7 mM) and the MIC (Curvularia pallescens [12]) was 4000 µg/mL (≈ 11.7 mM).
